# Assay results: ChEMBL document CHEMBL1770061, “Synthesis and antiproliferative activity of new cytotoxic azanaphthoquinone pyrrolo-annelated derivatives: Part II” (Bioorg Med Chem Lett, 2011)
# Calls of active or inactive are those of the source. The calls are words filed in the database; no cut-off is given here.
# Tests used:
# [1] = system: SF-268; experiment: Antiproliferative activity against human SF268 cells assessed as growth inhibition at 3.16 ug/ml after 48 hrs by XTT assay; assay type: functional; details: for inhibition at 3.16 µg/mL: SF-268, 48 h
# Procedure, shortened: (§1)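 This is the same 48 h XTT assay: 10-point half-log series, 0.3% final DMSO, 3 h XTT/PMS, A490, with untreated cells as 0% and blanks as 100% inhibition. Inhibition at the highest tested concentration was scored as none (<30%) or moderate (≥30%).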
# [2] = (§2) Antiproliferative activity against human RKOp27IND cells assessed as growth inhibition at 3.16 ug/ml after 48 hrs by XTT assay; assay type: functional; procedure, shortened: as §1
# [3] = system: SK-OV-3; experiment: Antiproliferative activity against human SKOV3 cells assessed as growth inhibition at 3.16 ug/ml after 48 hrs by XTT assay; assay type: functional; details: for inhibition at 3.16 µg/mL: SK-OV-3, 48 h; procedure, shortened: as §1
# [4] = Antiproliferative activity against human RKOp27 cells after 48 hrs by XTT assay; assay type: functional, cell-based; details: RKOp27, 48 h
# Procedure, shortened: (§3)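 Compounds were added from DMSO stocks as a 10-point half-log dilution series, with final DMSO adjusted to 0.3%. Cells were incubated for 45 h at 37 °C/5% CO2, then with 1 mg/ml XTT plus PMS for a further 3 h. Absorbance at 490 nm was read after 48 h total. Untreated cells were set as 0% and cell-free blanks as 100% inhibition. EC50 came from nonlinear regression of at least two independent assays.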
# [5] = Chemical stability of the compound in KH2PO4/Na2HPO4 buffer at pH 5.5 after 6 hrs by NMR spectroscopy; assay type: physicochemical; details: pH 5.5, 6 h
# Procedure, shortened: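 Compounds were exposed at 37 °C to a KH2PO4/Na2HPO4 buffer at pH 5.5, prepared according to the European Pharmacopoeia.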
# [6] = Antiproliferative activity against human KB/HeLa cells after 48 hrs by XTT assay; assay type: functional, cell-based; procedure, shortened: as §3
# [7] = system: NCI-H460; experiment: Antiproliferative activity against human NCI-H460 cells after 48 hrs by XTT assay; assay type: functional, cell-based; details: NCI-H460, 48 h; procedure, shortened: as §3
# [8] = system: NCI-H460; experiment: Antiproliferative activity against human NCI-H460 cells assessed as growth inhibition at 3.16 ug/ml after 48 hrs by XTT assay; assay type: functional; details: for inhibition at 3.16 µg/mL: NCI-H460, 48 h; procedure, shortened: as §1
# [9] = (§4) Antiproliferative activity against human KB/HeLa cells assessed as growth inhibition at 3.16 ug/ml after 48 hrs by XTT assay; assay type: functional; procedure, shortened: as §1
# [10] = (§5) Antiproliferative activity against human RKOp27 cells assessed as growth inhibition at 3.16 ug/ml after 48 hrs by XTT assay; assay type: functional; details: RKOp27, 48 h; procedure, shortened: as §1
# [11] = system: SK-OV-3; experiment: Antiproliferative activity against human SKOV3 cells after 48 hrs by XTT assay; assay type: functional, cell-based; details: SK-OV-3, 48 h
# Procedure, shortened: (§6)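 Compounds dissolved in DMSO were added as a 10-point half-log dilution series, with final DMSO adjusted to 0.3%. Cells were incubated 45 h at 37 °C/5% CO2, then XTT (1 mg/ml) plus PMS was added for 3 h more (48 h total). Absorbance was read at 490 nm. Untreated cells were set as 0% inhibition and cell-free blanks as 100%. EC50 was fitted by nonlinear regression from ≥2 independent assays and reported as mean ± SD.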
# [12] = Antiproliferative activity against human RKOp27IND cells after 48 hrs by XTT assay; assay type: functional, cell-based; procedure, shortened: as §6
# [13] = system: SF-268; experiment: Antiproliferative activity against human SF268 cells after 48 hrs by XTT assay; assay type: functional, cell-based; details: SF-268, 48 h; procedure, shortened: as §3
# [14] = system: KB; experiment: as §4; assay type: functional; procedure, shortened: as §1
# [15] = organism: Homo sapiens; experiment: as §2; assay type: functional; procedure, shortened: as §1
# [16] = system: RKOp27; experiment: as §5; assay type: functional; procedure, shortened: as §1
Compound,inhibition at 3.16 µg/mL [1],inhibition at 3.16 µg/mL [2],inhibition at 3.16 µg/mL [3],EC50 [4],EC50 [6],EC50 [7],inhibition at 3.16 µg/mL [8],inhibition at 3.16 µg/mL [9],inhibition at 3.16 µg/mL [10],EC50 [11],EC50 [12],EC50 [13],further results
O=C1c2ccncc2C(=O)c2c1ccn2CCCC1CO1 (centres undefined),≥ 30%,< 30%,< 30%,> 3.16 µg/mL,> 3.16 µg/mL,> 3.16 µg/mL,,,,,,,Stability [5]: Stable
CN(C)CCc1c[nH]c2c1C(=O)c1ccncc1C2=O,< 30%,< 30%,< 30%,,,,< 30%,< 30%,< 30%,,,,
CN(C)CCc1cn(CCCCN2CC2)c2c1C(=O)c1ccncc1C2=O,,,,0.205 µg/mL,0.512 µg/mL,0.722 µg/mL,,,,1.51 µg/mL,1.35 µg/mL,1.39 µg/mL,
O=C1c2ccncc2C(=O)c2c1ccn2CC(O)CN1CC1 (centres undefined),,,,0.899 µg/mL,0.747 µg/mL,2.21 µg/mL,,,,> 3.16 µg/mL,> 3.16 µg/mL,> 3.16 µg/mL,
O=C1c2ccncc2C(=O)c2c1ccn2CCCCN1CC1,,,,0.299 µg/mL,0.549 µg/mL,0.727 µg/mL,,,,2.19 µg/mL,2.23 µg/mL,1.89 µg/mL,
CN(C)CCc1cn(CCO)c2c1C(=O)c1ccncc1C2=O,< 30%,< 30%,< 30%,> 3.16 µg/mL,> 3.16 µg/mL,,< 30%,,,,,,
CN(C)CCc1cn(CCOS(C)(=O)=O)c2c1C(=O)c1ccncc1C2=O,,< 30%,,,,,< 30%,,< 30%,,,,inhibition [8]: inactive; inhibition [1]: inactive; inhibition [14]: inactive; inhibition [15]: inactive; inhibition [3]: inactive; inhibition [16]: inactive
O=C1c2c(O)ccc(O)c2C(=O)c2c(NCCNCCO)ccc(NCCNCCO)c21 [MITOXANTRONE],,,,0.0865 µg/mL,0.355 µg/mL,0.122 µg/mL,,,,0.121 µg/mL,0.763 µg/mL,0.315 µg/mL,
CN(C)CCc1cn(CCCCO)c2c1C(=O)c1ccncc1C2=O,< 30%,< 30%,< 30%,,,,< 30%,< 30%,< 30%,,,,
CN(C)CCc1cn(CCN2CC2)c2c1C(=O)c1ccncc1C2=O,,,,0.784 µg/mL,0.972 µg/mL,> 3.16 µg/mL,,,,2.74 µg/mL,2.36 µg/mL,2.41 µg/mL,
CS(=O)(=O)OCCn1ccc2c1C(=O)c1cnccc1C2=O,< 30%,≥ 30%,< 30%,,,> 3.16 µg/mL,,< 30%,< 30%,,,,
CN(C)CCCc1cn(CCCN(C)C)c2c1C(=O)c1ccncc1C2=O,< 30%,< 30%,< 30%,> 3.16 µg/mL,,> 3.16 µg/mL,,< 30%,,,,,
CS(=O)(=O)OCCCCn1ccc2c1C(=O)c1cnccc1C2=O,,< 30%,< 30%,> 3.16 µg/mL,> 3.16 µg/mL,> 3.16 µg/mL,,,,,,> 3.16 µg/mL,
CN(C)CCc1cn(CCCCCCCN2CC2)c2c1C(=O)c1ccncc1C2=O,< 30%,< 30%,,> 3.16 µg/mL,> 3.16 µg/mL,> 3.16 µg/mL,,,,> 3.16 µg/mL,,,
CN(C)CCCn1cc(CCN(C)C)c2c1C(=O)c1cnccc1C2=O,,,,> 3.16 µg/mL,> 3.16 µg/mL,> 3.16 µg/mL,,,,> 3.16 µg/mL,> 3.16 µg/mL,> 3.16 µg/mL,
O=C1c2ccncc2C(=O)c2c1ccn2CCCCCCCN1CC1,,,,1.19 µg/mL,> 3.16 µg/mL,> 3.16 µg/mL,,,,> 3.16 µg/mL,> 3.16 µg/mL,> 3.16 µg/mL,
O=C1c2ccncc2C(=O)c2c1ccn2CCCCCCC1CO1 (centres undefined),< 30%,< 30%,< 30%,,,,< 30%,< 30%,< 30%,,,,Stability [5]: Stable
O=C1c2ccncc2C(=O)c2c1ccn2CC1CO1 (centres undefined),,,,0.026 µg/mL,0.062 µg/mL,0.062 µg/mL,,,,0.265 µg/mL,1.3 µg/mL,0.2 µg/mL,Stability [5]: Stable
CN(C)CCc1cn(CCCCCCCOS(C)(=O)=O)c2c1C(=O)c1ccncc1C2=O,,,,,,,,,,,,,Stability [5]: Unstable
CN(C)CCc1cn(CCN(C)C)c2c1C(=O)c1ccncc1C2=O,< 30%,< 30%,< 30%,,,,< 30%,< 30%,< 30%,,,,
CN(C)CCCc1c[nH]c2c1C(=O)c1ccncc1C2=O,< 30%,< 30%,< 30%,,,,,< 30%,< 30%,,,,
O=C1c2ccncc2C(=O)c2c1ccn2CCN1CC1,,,< 30%,> 3.16 µg/mL,> 3.16 µg/mL,> 3.16 µg/mL,,,,,> 3.16 µg/mL,> 3.16 µg/mL,
CN(C)CCc1cn(CCNCCO)c2c1C(=O)c1ccncc1C2=O,,< 30%,< 30%,> 3.16 µg/mL,> 3.16 µg/mL,,< 30%,,,,,> 3.16 µg/mL,
CN(C)CCc1cn(CCCCCCCO)c2c1C(=O)c1ccncc1C2=O,< 30%,< 30%,< 30%,,,,< 30%,< 30%,< 30%,,,,
CS(=O)(=O)OCCCCCCCn1ccc2c1C(=O)c1cnccc1C2=O,< 30%,< 30%,< 30%,,,,< 30%,< 30%,< 30%,,,,
O=C1c2ccncc2C(=O)c2c1ccn2CCCC(O)CN1CC1 (centres undefined),< 30%,< 30%,< 30%,> 3.16 µg/mL,> 3.16 µg/mL,> 3.16 µg/mL,,,,,,,
O=C1c2ccncc2C(=O)c2c1ccn2CCCCCCC(O)CN1CC1 (centres undefined),< 30%,< 30%,< 30%,> 3.16 µg/mL,> 3.16 µg/mL,> 3.16 µg/mL,,,,,,,
CNCCn1cc(CCN(C)C)c2c1C(=O)c1cnccc1C2=O,,,,> 3.16 µg/mL,> 3.16 µg/mL,> 3.16 µg/mL,,,,> 3.16 µg/mL,> 3.16 µg/mL,> 3.16 µg/mL,
CN(C)CCc1cn(CCCCOS(C)(=O)=O)c2c1C(=O)c1ccncc1C2=O,,,,,,,,,,,,,Stability [5]: Unstable
